Assay results: ChEMBL document CHEMBL1156079, “Imidazoquines as antimalarial and antipneumocystis agents” (J Med Chem, 2009)
Values after ≈ are worked out from the molar mass of the structure shown.

Tests used:
[1] = Solubility in water; type: physicochemical
[2] = Octanol/water partition coefficient, log P of the compound; type: physicochemical
Homo sapiens = species on record: Homo sapiens; assay: Half life in human plasma by HPLC analysis
Plasmodium berghei [3] = assay: (§1) Antiplasmodial activity against Plasmodium berghei ANKA infected in BALB/c mice (Mus musculus) assessed as parasite-transmission to Anopheles stephensi after feeding on infected mice (Mus musculus) at 10 umol/kg, intraperitoneally administered 4 days after infection measured 10 days after 2 hrs of mosquito feeding by transmission-blocking activity assay relative to control; type: functional
How it was run: (§2)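 Balb/C mice infected with P. berghei ANKA; after 4 days, once gametocytes were seen on Giemsa blood films, groups of six got one intraperitoneal dose (10 or 50 μmol/kg; PBS controls). At 2 h, anesthetized mice fed ca. 50 glucose-starved female An. stephensi for 2 h. Ten days later, 10 mosquitoes per cage dissected; midgut oocysts counted, giving % infected mosquitoes and mean oocysts per mosquito.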

Pneumocystis carinii [4] = assay: Antipneumocystis activity against Pneumocystis carinii assessed as reduction in parasite ATP content after 24 to 72 hrs by luciferin-luciferase assay; type: functional, organism-based
How it was run: (§3)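 P. carinii from immunosuppressed, intratracheally inoculated Long Evans and Brown Norway rats, 10⁸ nuclei/ml in supplemented RPMI 1640 with 20% calf serum, pH 7.5–8.0, 380 mOsm. Compounds added in DMSO (final <0.2% v/v). Incubated at 35 °C, 10% CO₂, with daily medium change; sampled at 24, 48 and 72 h. ATP measured by luciferin-luciferase as % of untreated control; triplicate wells across isolation batches, three readings each.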

Pneumocystis carinii [5] = assay: Antipneumocystis activity against Pneumocystis carinii assessed as reduction in parasite ATP content after 24 hrs by luciferin-luciferase assay; type: functional, organism-based; how it was run: as §3
A549 = assay: Cytotoxicity against human A549 cells after 72 hrs; type: cell-based; conditions: A549, 72 h
Plasmodium berghei [6] = assay: as §1, with “at 50” for “at 10”; type: functional; how it was run: as §2
Pneumocystis carinii [7] = assay: Antipneumocystis activity against Pneumocystis carinii assessed as reduction in parasite ATP content after 72 hrs by luciferin-luciferase assay; type: functional, organism-based; how it was run: as §3
Pneumocystis carinii [8] = assay: Antipneumocystis activity against Pneumocystis carinii assessed as reduction in parasite ATP content after 48 hrs by luciferin-luciferase assay; type: functional, organism-based; how it was run: as §3
Pneumocystis carinii [9] = assay: Antipneumocystis activity against Pneumocystis carinii assessed as reduction in parasite ATP content at < 0.2% v/v by luciferin-luciferase assay; type: functional, organism-based; conditions: TDE = time-dependent effect
Plasmodium berghei [10] = assay: Antiplasmodial activity against liver-stage GFP expressing Plasmodium berghei sporozoites infected in human HuH7 cells assessed as inhibition of parasite schizonts development after 48 hrs by FACS analysis; type: functional, organism-based; conditions: for Activity: Huh-7; for IC50: Huh-7, Liver
[11] = Chemical stability by HPLC analysis; type: physicochemical
Plasmodium falciparum = assay: Antiplasmodial activity against chloroquine-resistant blood stage Plasmodium falciparum W2 after 48 hrs by FACS analysis; type: functional, organism-based; conditions: W2, 48 h
[12] = Selectivity index, ratio of cytotoxicity against human A549 cells to IC50 for chloroquine-resistant blood-stage Plasmodium falciparum W2; type: toxicity, cell-based; conditions: read-out: Selectivity Index

## COc1cc(NC(C)CCCN2C(=O)[C@@H](C)NC2(C)C)c2ncccc2c1 (stereo partly specified)
[1]; water
  solubility: 29.8 µg/mL (≈ 80.4 µM)
[2]
  logP: 3.25
Homo sapiens
  half-life: > 72 h

## COc1cc(NC(C)CCCN)c2ncccc2c1 (stereo unspecified) [PRIMAQUINE]
[1]; buffer
  solubility: 56.4 µg/mL (≈ 217 µM)
Plasmodium berghei [3]
  Activity: 40%
Pneumocystis carinii [4]
  Activity: Dose-dependent effect
Pneumocystis carinii [5]
  IC50: 18.1 µM
A549
  IC50: > 100 µM
[2]
  logP: 2.76
Plasmodium berghei [6]
  Activity: 2.9%
Pneumocystis carinii [7]
  IC50: 3.5 µM
Pneumocystis carinii [8]
  IC50: 8.5 µM
Pneumocystis carinii [9]
  Activity: tde

## COc1cc(NC(C)CCCN2C(=O)CNC2(C)C)c2ncccc2c1 (stereo unspecified)
[1]; water
  solubility: 40.5 µg/mL (≈ 114 µM)
[2]
  logP: 3.07

## CC[C@H](C)[C@@H](N)C(=O)N1CC(=O)N(CCCC(C)Nc2cc(OC)cc3cccnc23)C1(C)C (stereo partly specified)
[1]; water
  solubility: 29.7 µg/mL (≈ 63.2 µM)
Plasmodium berghei [10]
  Activity: Dose-dependent effect
  IC50: 13 µM
Plasmodium berghei [3]
  Activity: 83.3%
[11]
  Stability: Stable
Pneumocystis carinii [4]
  Activity: Dose-dependent effect
Pneumocystis carinii [5]
  IC50: 27.5 µM
A549
  IC50: 14.9 µM
[2]
  logP: 3.4
Plasmodium berghei [6]
  Activity: 62.2%
Homo sapiens
  half-life: > 72 h
Pneumocystis carinii [7]
  IC50: 9.8 µM
Pneumocystis carinii [8]
  IC50: 16 µM
Plasmodium falciparum
  IC50: 8.7 µM
Pneumocystis carinii [9]
  Activity: tde

## COc1cc(NC(C)CCCN2C(=O)CN(C(=O)[C@@H](C)N)C2(C)C)c2ncccc2c1 (stereo partly specified)
[1]; water
  solubility: 120 µg/mL (≈ 281 µM)
Plasmodium berghei [10]
  Activity: Dose-dependent effect
  IC50: 10 µM
Plasmodium berghei [3]
  Activity: 67.9%
[11]
  Stability: Stable
Pneumocystis carinii [4]
  Activity: Dose-dependent effect
Pneumocystis carinii [5]
  IC50: 39.6 µM
A549
  IC50: 7.8 µM
[2]
  logP: 2.49
Plasmodium berghei [6]
  Activity: 40.1%
Homo sapiens
  half-life: > 72 h
Pneumocystis carinii [7]
  IC50: 8.4 µM
Pneumocystis carinii [8]
  IC50: 18.7 µM
Pneumocystis carinii [9]
  Activity: tde

## COc1cc(NC(C)CCCN2C(=O)CN(C(=O)[C@H](N)C(C)C)C2(C)C)c2ncccc2c1 (stereo partly specified)
[1]; water
  solubility: 46.5 µg/mL (≈ 102 µM)
Plasmodium berghei [10]
  Activity: Dose-dependent effect
  IC50: 17 µM
[11]
  Stability: Stable
Pneumocystis carinii [4]
  Activity: Dose-dependent effect
Pneumocystis carinii [5]
  IC50: 54.3 µM
A549
  IC50: 5.5 µM
[2]
  logP: 2.93
Homo sapiens
  half-life: > 72 h
Pneumocystis carinii [7]
  IC50: 13.6 µM
Pneumocystis carinii [8]
  IC50: 20.2 µM
Plasmodium falciparum
  IC50: 7.9 µM
Pneumocystis carinii [9]
  Activity: tde

## COc1cc(N(C(C)=O)C(C)CCCN2C(=O)CN(C(C)=O)C2(C)C)c2ncccc2c1 (stereo unspecified)
Pneumocystis carinii [5]
  IC50: ≥ 50 µM
A549
  IC50: > 100 µM
Pneumocystis carinii [7]
  IC50: ≥ 50 µM
Pneumocystis carinii [8]
  IC50: ≥ 50 µM
Plasmodium falciparum
  IC50: > 10 µM

## COc1cc(NC(C)CCCN2C(=O)CN(C(=O)[C@H](N)CCSC)C2(C)C)c2ncccc2c1 (stereo partly specified)
[1]; water
  solubility: 11.7 µg/mL (≈ 24 µM)
Plasmodium berghei [10]
  Activity: Dose-dependent effect
  IC50: 31 µM
Plasmodium berghei [3]
  Activity: 47.1%
[11]
  Stability: Stable
Pneumocystis carinii [4]
  Activity: Dose-dependent effect
Pneumocystis carinii [5]
  IC50: 23.8 µM
A549
  IC50: 7.9 µM
[2]
  logP: 2.94
Plasmodium berghei [6]
  Activity: 26.4%
Homo sapiens
  half-life: > 72 h
Pneumocystis carinii [7]
  IC50: 7 µM
Pneumocystis carinii [8]
  IC50: 13.1 µM
Plasmodium falciparum
  IC50: 12.5 µM
Pneumocystis carinii [9]
  Activity: tde

## COc1cc(NC(C)CCCN2C(=O)CN(C(C)=O)C2(C)C)c2ncccc2c1 (stereo unspecified)
Pneumocystis carinii [5]
  IC50: ≥ 50 µM
A549
  IC50: > 100 µM
Pneumocystis carinii [7]
  IC50: 36.7 µM
Pneumocystis carinii [8]
  IC50: 102 µM
Plasmodium falciparum
  IC50: > 10 µM

## COc1cc(NC(C)CCCN2C(=O)[C@@H](C)N(C(=O)CN)C2(C)C)c2ncccc2c1 (stereo partly specified)
[1]; water
  solubility: 110 µg/mL (≈ 257 µM)
Plasmodium berghei [10]
  Activity: Dose-dependent effect
  IC50: 21 µM
Plasmodium berghei [3]
  Activity: 62%
[11]
  Stability: Stable
Pneumocystis carinii [4]
  Activity: Dose-dependent effect
Pneumocystis carinii [5]
  IC50: ≥ 50 µM
A549
  IC50: > 100 µM
[2]
  logP: 2.57
Plasmodium berghei [6]
  Activity: 37.5%
Homo sapiens
  half-life: > 72 h
Pneumocystis carinii [7]
  IC50: 52.2 µM
Pneumocystis carinii [8]
  IC50: 75.4 µM
Plasmodium falciparum
  IC50: 5.5 µM
Pneumocystis carinii [9]
  Activity: tde

## COc1cc(NC(C)CCCN2C(=O)CN(C(=O)CN)C2(C)C)c2ncccc2c1 (stereo unspecified)
[1]; water
  solubility: 150 µg/mL (≈ 363 µM)
Plasmodium berghei [10]
  Activity: Dose-dependent effect
  IC50: 22 µM
Plasmodium berghei [3]
  Activity: 42.5%
[11]
  Stability: Stable
Pneumocystis carinii [4]
  Activity: Dose-dependent effect
Pneumocystis carinii [5]
  IC50: 43.8 µM
A549
  IC50: > 100 µM
[2]
  logP: 2.19
Plasmodium berghei [6]
  Activity: 40.5%
Homo sapiens
  half-life: > 72 h
Pneumocystis carinii [7]
  IC50: 28.1 µM
Pneumocystis carinii [8]
  IC50: 37.5 µM
Plasmodium falciparum
  IC50: 6.7 µM
Pneumocystis carinii [9]
  Activity: tde

## COc1cc(NC(C)CCCN2C(=O)CN(C(=O)[C@H](N)CC(C)C)C2(C)C)c2ncccc2c1 (stereo partly specified)
[1]; water
  solubility: 26.6 µg/mL (≈ 56.6 µM)
Plasmodium berghei [10]
  Activity: Dose-dependent effect
  IC50: 24 µM
[11]
  Stability: Stable
Pneumocystis carinii [4]
  Activity: Dose-dependent effect
Pneumocystis carinii [5]
  IC50: 31.1 µM
A549
  IC50: 21.2 µM
[2]
  logP: 3.36
Homo sapiens
  half-life: > 72 h
Pneumocystis carinii [7]
  IC50: 10.9 µM
Pneumocystis carinii [8]
  IC50: 17.9 µM
[12]
  selectivity ratio: 3.5
Plasmodium falciparum
  IC50: 6.3 µM
Pneumocystis carinii [9]
  Activity: tde

## COc1cc(NC(C)CCCN2C(=O)CN(C(=O)[C@H](N)Cc3ccccc3)C2(C)C)c2ncccc2c1 (stereo partly specified)
[1]; water
  solubility: 5.4 µg/mL (≈ 10.7 µM)
Plasmodium berghei [10]
  Activity: Dose-dependent effect
  IC50: 21 µM
Plasmodium berghei [3]
  Activity: 43.8%
[11]
  Stability: Stable
Pneumocystis carinii [4]
  Activity: Dose-dependent effect
Pneumocystis carinii [5]
  IC50: 24 µM
A549
  IC50: 9.1 µM
[2]
  logP: 3.6
Plasmodium berghei [6]
  Activity: 40%
Homo sapiens
  half-life: > 72 h
Pneumocystis carinii [7]
  IC50: 10.1 µM
Pneumocystis carinii [8]
  IC50: 18.5 µM
Plasmodium falciparum
  IC50: 9.9 µM
Pneumocystis carinii [9]
  Activity: tde
